According to ChEMBL document CHEMBL4261600 (Eur J Med Chem, 2018):
Activity calls are given as the source filed them. The rule behind the calls is not given here.

Key:
[1] = tested on: HL-60; experiment: Induction of apoptosis in human HL60 cells assessed as decrease in c-MYC level after 2 hrs by immunoblotting analysis; type: functional, cell-based
[2] = tested on: HL-60; experiment: Induction of apoptosis in human HL60 cells assessed as decrease in XIAP level up to 3 uM after 2 hrs by immunoblotting analysis; type: functional, cell-based
[3] = MRT (0 to t) in beagle dog at 2 mg/kg, iv by LC-MS/MS analysis; type: ADME, organism-based, Canis lupus familiaris; conditions: in vivo
[4] = MRT (0 to infinity) in beagle dog at 10 mg/kg, po by LC-MS/MS analysis; type: ADME, organism-based, Canis lupus familiaris; conditions: in vivo
[5] = tested on: Tyrosine-protein kinase ABL1 (Homo sapiens), P00519 [H396P]; experiment: Binding affinity to human phosphorylated ABL1 H396P mutant (S229 to K512 residues) expressed in mammalian expression system assessed as remaining unbound target protein level at 1000 nM by Kinomescan method relative to control
How it was run: (§1)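 Single-point competition binding screen across a panel of 468 kinases and mutants, with the inhibitor at 1 μM. Binding is read out as percent of a DMSO control, and targets below 1 percent control were classed as strong binders.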

[6] = tested on: Tyrosine-protein kinase ABL1 (Homo sapiens), P00519 [Q252H]; experiment: Binding affinity to human non-phosphorylated ABL1 Q252H mutant (S229 to K512 residues) expressed in mammalian expression system assessed as remaining unbound target protein level at 1000 nM by Kinomescan method relative to control
How it was run: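 KINOMEscan competition-binding profiling across the panel of 468 kinases and mutants, with inhibitor tested at 1 μM. Binding is expressed as percent of control, with DMSO as the reference control.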

[7] = biological target: 5'-AMP-activated protein kinase catalytic subunit alpha-1 (Homo sapiens) (UniProt Q13131); experiment: Binding affinity to wild-type human partial length AMPK alpha1 (M1 to E306 residues) expressed in bacterial expression system assessed as remaining unbound target protein level at 1000 nM by Kinomescan method relative to control
How it was run: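 KINOMEscan competition binding profile across a panel of 468 kinases and mutants, with the inhibitor tested at a single concentration of 1 μM. Binding is reported as percent of control, meaning signal relative to a DMSO control.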

[8] = biological target: Cyclin-dependent kinase 11B (Homo sapiens, UniProt P21127); experiment: Binding affinity to wild-type human partial length CDK11 (M1 to N360 residues) expressed in bacterial expression system assessed as […] at 1000 nM after 1 hr by Kinomescan method relative to control
[9] = biological target: Megakaryocyte-associated tyrosine-protein kinase (Homo sapiens) (UniProt P42679); experiment: Binding affinity to wild-type human full length CTK (M43 to P508 residues) expressed in mammalian expression system assessed as remaining unbound target protein level at 1000 nM by Kinomescan method relative to control; how it was run: as §1
[10] = biological target: Serine/threonine-protein kinase DCLK3 (Homo sapiens) (UniProt Q9C098); experiment: Binding affinity to wild-type human partial length DCAMKL3 (E140 to V628 residues) expressed in bacterial expression system assessed as remaining unbound target protein level at 1000 nM by Kinomescan method relative to control
[11] = biological target: Vascular endothelial growth factor receptor 1 (Homo sapiens) (UniProt P17948); experiment: Binding affinity to wild-type human partial length FLT1 (R781 to F1239 residues) expressed in bacterial expression system assessed as remaining unbound target protein level at 1000 nM by Kinomescan method relative to control
[12] = biological target: Receptor-type tyrosine-protein kinase FLT3 (Homo sapiens) (UniProt P36888); experiment: Binding affinity to wild-type human partial length FLT3 (V592 to Y969 residues) expressed in bacterial expression system assessed as remaining unbound target protein level at 1000 nM by Kinomescan method relative to control
[13] = biological target: Insulin receptor-related protein (Homo sapiens) (UniProt P14616); experiment: Binding affinity to wild-type human partial length INSRR (R950 to E1278 residues) expressed in bacterial expression system assessed as remaining unbound target protein level at 1000 nM by Kinomescan method relative to control
[14] = biological target: Interleukin-1 receptor-associated kinase 3 (Homo sapiens) (UniProt Q9Y616); experiment: Binding affinity to wild-type human partial length IRAK3 (V147 to E596 residues) expressed in bacterial expression system assessed as remaining unbound target protein level at 1000 nM by Kinomescan method relative to control
[15] = biological target: Tyrosine-protein kinase ITK/TSK (Homo sapiens) (UniProt Q08881); experiment: Binding affinity to wild-type human partial length ITK (R335 to L620 residues) expressed in bacterial expression system assessed as remaining unbound target protein level at 1000 nM by Kinomescan method relative to control
[16] = biological target: Leukocyte tyrosine kinase receptor (Homo sapiens) (UniProt P29376); experiment: Binding affinity to wild-type human partial length LTK (P422 to S744 residues) expressed in bacterial expression system assessed as remaining unbound target protein level at 1000 nM by Kinomescan method relative to control
How it was run: (§2)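 KINOMEscan binding panel of 468 kinases/mutants. Inhibitor was tested at a single concentration of 1 μM. Binding is reported as percent of control, defined relative to a DMSO control.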

[17] = biological target: Dual specificity mitogen-activated protein kinase kinase 6 (Homo sapiens) (UniProt P52564); experiment: Binding affinity to wild-type human partial length MEK6 (K36 to D334 residues) expressed in bacterial expression system assessed as remaining unbound target protein level at 1000 nM by Kinomescan method relative to control; how it was run: as §2
[18] = biological target: Tyrosine-protein kinase Mer (Homo sapiens) (UniProt Q12866); experiment: Binding affinity to wild-type human partial length MERTK (R557 to L884 residues) expressed in bacterial expression system assessed as remaining unbound target protein level at 1000 nM by Kinomescan method relative to control; how it was run: as §2
[19] = biological target: Serine/threonine-protein kinase PAK 1 (Homo sapiens) (UniProt Q13153); experiment: Binding affinity to wild-type human partial length PAK1 (S149 to H545 residues) expressed in bacterial expression system assessed as remaining unbound target protein level at 1000 nM by Kinomescan method relative to control
[20] = biological target: cGMP-dependent protein kinase 2 (Homo sapiens) (UniProt Q13237); experiment: Binding affinity to wild-type human partial length PRKG2 (S422 to F762 residues) expressed in mammalian expression system assessed as remaining unbound target protein level at 1000 nM by Kinomescan method relative to control
[21] = biological target: cAMP-dependent protein kinase catalytic subunit PRKX (Homo sapiens) (UniProt P51817); experiment: Binding affinity to wild-type human partial length PRKX (M1 to F358 residues) expressed in bacterial expression system assessed as remaining unbound target protein level at 1000 nM by Kinomescan method relative to control
[22] = biological target: Mitogen-activated protein kinase kinase kinase 19 (Homo sapiens) (UniProt Q56UN5); experiment: Binding affinity to wild-type human partial length YSK4 (T1019 to H1328 residues) expressed in mammalian expression system assessed as remaining unbound target protein level at 1000 nM by Kinomescan method relative to control
[23] = biological target: CDK3/Cyclin E (Homo sapiens, UniProt Q00526); experiment: Inhibition of recombinant GST-tagged human CDK3/cyclin E1; type: protein-complex assay

Receptor-type tyrosine-protein kinase FLT3 (Homo sapiens), sequence (P36888 whole entry, the tested form may be a part): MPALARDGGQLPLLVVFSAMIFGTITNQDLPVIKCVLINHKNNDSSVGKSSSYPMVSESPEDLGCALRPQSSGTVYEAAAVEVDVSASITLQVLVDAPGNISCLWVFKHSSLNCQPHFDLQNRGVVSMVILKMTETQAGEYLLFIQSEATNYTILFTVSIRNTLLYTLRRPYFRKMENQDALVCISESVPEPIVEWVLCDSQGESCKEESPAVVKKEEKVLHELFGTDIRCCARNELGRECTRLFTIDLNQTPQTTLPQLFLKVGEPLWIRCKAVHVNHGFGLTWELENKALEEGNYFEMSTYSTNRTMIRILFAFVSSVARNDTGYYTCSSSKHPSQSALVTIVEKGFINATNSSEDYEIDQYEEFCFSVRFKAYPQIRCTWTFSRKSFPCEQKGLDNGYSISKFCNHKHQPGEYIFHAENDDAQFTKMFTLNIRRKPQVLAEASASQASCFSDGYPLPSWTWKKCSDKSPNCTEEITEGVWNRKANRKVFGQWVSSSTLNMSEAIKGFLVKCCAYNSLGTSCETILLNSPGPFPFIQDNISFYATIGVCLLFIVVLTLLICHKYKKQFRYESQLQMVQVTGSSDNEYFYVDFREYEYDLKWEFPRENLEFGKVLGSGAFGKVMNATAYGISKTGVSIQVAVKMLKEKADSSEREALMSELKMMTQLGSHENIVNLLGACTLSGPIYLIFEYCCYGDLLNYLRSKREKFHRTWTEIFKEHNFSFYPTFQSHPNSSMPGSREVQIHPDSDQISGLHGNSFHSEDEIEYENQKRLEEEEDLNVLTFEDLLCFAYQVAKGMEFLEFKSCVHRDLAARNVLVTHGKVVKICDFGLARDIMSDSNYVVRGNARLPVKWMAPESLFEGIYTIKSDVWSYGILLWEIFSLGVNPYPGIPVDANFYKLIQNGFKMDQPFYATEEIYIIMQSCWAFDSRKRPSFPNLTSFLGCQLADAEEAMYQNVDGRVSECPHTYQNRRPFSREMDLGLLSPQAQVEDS
Mitogen-activated protein kinase kinase kinase 19 (Homo sapiens), sequence (Q56UN5 whole entry, the tested form may be a part): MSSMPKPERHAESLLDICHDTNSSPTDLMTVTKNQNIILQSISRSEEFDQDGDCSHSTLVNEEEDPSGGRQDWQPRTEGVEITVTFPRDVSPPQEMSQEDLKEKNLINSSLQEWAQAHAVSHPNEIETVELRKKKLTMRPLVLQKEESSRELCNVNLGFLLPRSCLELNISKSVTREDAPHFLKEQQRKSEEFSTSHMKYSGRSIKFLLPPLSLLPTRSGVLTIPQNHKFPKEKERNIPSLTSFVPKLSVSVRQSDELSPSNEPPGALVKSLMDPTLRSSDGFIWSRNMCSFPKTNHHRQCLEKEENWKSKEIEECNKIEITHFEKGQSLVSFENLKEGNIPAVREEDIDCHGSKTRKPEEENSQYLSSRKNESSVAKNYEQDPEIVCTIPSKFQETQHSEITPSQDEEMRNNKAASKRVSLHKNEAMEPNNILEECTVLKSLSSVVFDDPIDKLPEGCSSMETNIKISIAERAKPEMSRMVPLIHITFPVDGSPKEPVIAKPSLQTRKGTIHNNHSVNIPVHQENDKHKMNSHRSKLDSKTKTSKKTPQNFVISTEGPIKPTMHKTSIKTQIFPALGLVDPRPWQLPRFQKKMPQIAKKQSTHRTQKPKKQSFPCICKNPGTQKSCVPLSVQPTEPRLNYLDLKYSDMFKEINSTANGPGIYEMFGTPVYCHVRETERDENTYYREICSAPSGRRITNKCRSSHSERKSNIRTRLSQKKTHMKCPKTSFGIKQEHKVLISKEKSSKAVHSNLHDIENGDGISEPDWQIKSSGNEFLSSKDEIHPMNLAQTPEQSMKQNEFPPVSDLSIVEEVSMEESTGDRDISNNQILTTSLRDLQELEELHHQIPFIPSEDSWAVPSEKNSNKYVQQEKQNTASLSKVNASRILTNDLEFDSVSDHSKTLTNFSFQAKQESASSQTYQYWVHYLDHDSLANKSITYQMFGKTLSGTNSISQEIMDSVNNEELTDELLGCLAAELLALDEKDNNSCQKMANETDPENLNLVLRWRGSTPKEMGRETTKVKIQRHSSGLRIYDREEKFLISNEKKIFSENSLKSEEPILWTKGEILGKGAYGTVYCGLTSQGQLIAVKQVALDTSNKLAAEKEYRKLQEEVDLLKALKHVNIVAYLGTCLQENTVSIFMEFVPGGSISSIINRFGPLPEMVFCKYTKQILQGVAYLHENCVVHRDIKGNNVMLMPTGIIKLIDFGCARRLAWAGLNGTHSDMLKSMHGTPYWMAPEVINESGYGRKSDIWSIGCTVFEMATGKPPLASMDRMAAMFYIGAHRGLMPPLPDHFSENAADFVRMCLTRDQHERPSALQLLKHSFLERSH
Tyrosine-protein kinase ITK/TSK (Homo sapiens), sequence (Q08881 whole entry, the tested form may be a part): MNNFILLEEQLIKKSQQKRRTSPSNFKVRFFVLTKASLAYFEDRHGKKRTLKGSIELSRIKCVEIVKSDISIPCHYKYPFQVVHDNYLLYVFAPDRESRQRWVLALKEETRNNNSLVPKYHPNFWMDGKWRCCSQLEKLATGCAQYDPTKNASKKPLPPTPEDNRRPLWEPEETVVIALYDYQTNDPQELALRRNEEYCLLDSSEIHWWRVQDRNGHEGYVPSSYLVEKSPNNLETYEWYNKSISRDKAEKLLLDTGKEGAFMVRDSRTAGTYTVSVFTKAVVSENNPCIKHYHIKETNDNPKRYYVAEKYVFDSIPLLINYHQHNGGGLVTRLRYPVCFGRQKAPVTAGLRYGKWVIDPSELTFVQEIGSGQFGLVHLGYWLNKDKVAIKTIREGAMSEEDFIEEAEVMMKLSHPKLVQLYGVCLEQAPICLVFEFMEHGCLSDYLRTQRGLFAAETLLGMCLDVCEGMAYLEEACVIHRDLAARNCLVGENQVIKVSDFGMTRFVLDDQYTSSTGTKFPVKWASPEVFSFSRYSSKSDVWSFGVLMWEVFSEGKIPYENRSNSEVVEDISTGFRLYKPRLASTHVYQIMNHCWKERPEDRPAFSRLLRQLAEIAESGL
Serine/threonine-protein kinase PAK 1 (Homo sapiens), sequence (Q13153 whole entry, the tested form may be a part): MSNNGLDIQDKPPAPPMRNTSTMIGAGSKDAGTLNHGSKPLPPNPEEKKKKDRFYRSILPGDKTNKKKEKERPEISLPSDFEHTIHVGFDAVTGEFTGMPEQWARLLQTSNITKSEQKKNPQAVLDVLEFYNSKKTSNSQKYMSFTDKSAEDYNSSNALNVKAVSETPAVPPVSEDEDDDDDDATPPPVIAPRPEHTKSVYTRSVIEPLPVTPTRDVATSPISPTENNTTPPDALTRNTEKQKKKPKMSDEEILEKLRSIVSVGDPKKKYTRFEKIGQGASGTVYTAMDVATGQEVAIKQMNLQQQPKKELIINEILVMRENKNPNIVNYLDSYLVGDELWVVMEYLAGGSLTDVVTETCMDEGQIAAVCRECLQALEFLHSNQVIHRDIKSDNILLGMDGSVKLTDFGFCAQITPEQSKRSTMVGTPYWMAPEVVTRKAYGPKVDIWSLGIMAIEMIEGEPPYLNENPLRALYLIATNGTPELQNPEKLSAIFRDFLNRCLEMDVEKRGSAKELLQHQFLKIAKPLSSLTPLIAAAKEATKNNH
Leukocyte tyrosine kinase receptor (Homo sapiens), sequence (P29376 whole entry, the tested form may be a part): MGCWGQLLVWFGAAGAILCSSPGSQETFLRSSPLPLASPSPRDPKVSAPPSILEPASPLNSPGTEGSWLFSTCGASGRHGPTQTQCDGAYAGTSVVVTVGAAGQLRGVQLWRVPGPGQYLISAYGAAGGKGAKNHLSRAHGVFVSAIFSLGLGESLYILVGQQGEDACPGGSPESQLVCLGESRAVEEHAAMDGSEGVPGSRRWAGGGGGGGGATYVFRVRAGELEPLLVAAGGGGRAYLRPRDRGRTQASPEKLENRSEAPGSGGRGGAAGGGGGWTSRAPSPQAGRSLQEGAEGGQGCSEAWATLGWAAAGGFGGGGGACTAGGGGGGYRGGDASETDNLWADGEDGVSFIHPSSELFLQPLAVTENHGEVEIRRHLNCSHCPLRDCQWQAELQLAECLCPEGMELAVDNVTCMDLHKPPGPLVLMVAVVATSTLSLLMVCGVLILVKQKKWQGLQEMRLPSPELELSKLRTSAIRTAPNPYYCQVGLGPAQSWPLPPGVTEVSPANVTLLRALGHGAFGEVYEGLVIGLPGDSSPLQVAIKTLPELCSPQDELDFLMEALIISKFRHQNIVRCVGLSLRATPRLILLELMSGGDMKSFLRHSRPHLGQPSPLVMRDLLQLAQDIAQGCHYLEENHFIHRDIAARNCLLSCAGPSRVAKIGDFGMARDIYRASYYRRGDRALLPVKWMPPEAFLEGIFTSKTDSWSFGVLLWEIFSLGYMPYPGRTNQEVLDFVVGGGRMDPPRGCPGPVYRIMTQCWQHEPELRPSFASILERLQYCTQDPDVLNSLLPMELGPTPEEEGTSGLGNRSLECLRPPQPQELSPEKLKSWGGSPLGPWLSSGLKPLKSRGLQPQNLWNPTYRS
Interleukin-1 receptor-associated kinase 3 (Homo sapiens), sequence (Q9Y616 whole entry, the tested form may be a part): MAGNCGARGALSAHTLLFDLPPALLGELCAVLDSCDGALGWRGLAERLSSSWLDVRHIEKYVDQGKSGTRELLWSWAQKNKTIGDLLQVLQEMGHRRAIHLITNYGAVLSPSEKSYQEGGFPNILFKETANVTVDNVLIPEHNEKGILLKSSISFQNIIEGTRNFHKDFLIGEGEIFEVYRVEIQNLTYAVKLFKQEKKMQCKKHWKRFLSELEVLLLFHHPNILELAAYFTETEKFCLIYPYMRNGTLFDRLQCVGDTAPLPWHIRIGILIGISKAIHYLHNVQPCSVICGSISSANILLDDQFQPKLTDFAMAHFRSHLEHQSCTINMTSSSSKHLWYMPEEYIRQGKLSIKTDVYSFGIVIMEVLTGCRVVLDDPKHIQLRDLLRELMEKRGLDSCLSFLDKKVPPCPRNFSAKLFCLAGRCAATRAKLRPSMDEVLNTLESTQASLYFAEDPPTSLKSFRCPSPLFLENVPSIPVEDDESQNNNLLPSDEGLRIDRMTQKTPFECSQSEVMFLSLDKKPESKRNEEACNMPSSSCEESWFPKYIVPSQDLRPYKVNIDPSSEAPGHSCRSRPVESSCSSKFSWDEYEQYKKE

## COCCN[C@H]1CC[C@H](Nc2cc(-c3csc(NCC4(C#N)CCOCC4)n3)c(Cl)cn2)CC1
[1]
  Activity: Dose-dependent effect
[2]
  Activity: inactive
[3]
  MRT last: 9.36 h
[4]
  MRT inf: 29.2 h
[5]
  Activity: 95%
[6]
  Activity: 97%
[7]
  Activity: 94%
[8]
  Activity: 100%
[9]
  Activity: 96%
[10]
  Activity: 97%
[11]
  Activity: 98%
[12]
  Activity: 89%
[13]
  Activity: 92%
[14]
  Activity: 96%
[15]
  Activity: 84%
[16]
  Activity: 95%
[17]
  Activity: 68%
[18]
  Activity: 94%
[19]
  Activity: 100%
[20]
  Activity: 100%
[21]
  Activity: 91%
[22]
  Activity: 72%
[23]
  IC50: > 10 µM
